In the library only some 2.2% were active in any assay of this set; here they are far more common.
Granule exo inh – blocks lytic granule exocytosis. hit rate 0.66% among 360,000. AID 651702. inhibition, % at 10 µM. TALL-104 LAMP-1 surface exposure, flow cytometry; cells stimulated with thapsigargin and PMA;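 active means inhibition above about 55%, limit read from the data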
Myeloid diff 2 – promotes myeloid progenitor differentiation; ER-HoxA9 myeloid progenitors, lysozyme-GFP differentiation, flow cytometry; calls only at 10 µM; hit rate 1% among 360,000;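 active means normalized GFP-positive differentiation at or above the plate's own cutoff, the solvent-only control mean plus 3 SD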;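 further: cells exposed to compound for four days before flow analysis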
CSN deneddyl inh – inhibitors of human CSN-mediated cullin deneddylation; inhibition, % at 12.5 µM; Purified CSN, SCF-Nedd8-OG deneddylation, fluorescence polarization; Q92905; hit rate 0.38% among 360,000;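 active means pattern-corrected inhibition above about 35%, with an unprinted fluorescence ratio check between 0.5 and 1.5, limit read from the data, passing the limit was not always enough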;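 further: 0% = enzyme with substrate and 100% = substrate without enzyme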
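Material: purified human Csn5 enzyme expressed in HEK293T cells / Medium: Tris buffer pH 7.5, NaCl, DTT, Tween-20, trehalose, ovalbumin / Compound dosing: 12.5 µM single point / Schedule: 90 min incubation of compound, enzyme and substrate at room temperature / Signal: fluorescence polarization of the substrate / Control set: no-enzyme wells high, enzyme-with-substrate wells low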
HNF4A DNA FP – change in binding of human HNF4 alpha to DNA; P41235; HNF4a-FITC DNA binding, fluorescence polarization, 1 h; activity change, % at 10 µM; hit rate 0.3% among 360,000; AID 1224865; in the data active means activity change above about 30%, passing the limit was not always enough
Target sequence (P41235 whole entry, looked up): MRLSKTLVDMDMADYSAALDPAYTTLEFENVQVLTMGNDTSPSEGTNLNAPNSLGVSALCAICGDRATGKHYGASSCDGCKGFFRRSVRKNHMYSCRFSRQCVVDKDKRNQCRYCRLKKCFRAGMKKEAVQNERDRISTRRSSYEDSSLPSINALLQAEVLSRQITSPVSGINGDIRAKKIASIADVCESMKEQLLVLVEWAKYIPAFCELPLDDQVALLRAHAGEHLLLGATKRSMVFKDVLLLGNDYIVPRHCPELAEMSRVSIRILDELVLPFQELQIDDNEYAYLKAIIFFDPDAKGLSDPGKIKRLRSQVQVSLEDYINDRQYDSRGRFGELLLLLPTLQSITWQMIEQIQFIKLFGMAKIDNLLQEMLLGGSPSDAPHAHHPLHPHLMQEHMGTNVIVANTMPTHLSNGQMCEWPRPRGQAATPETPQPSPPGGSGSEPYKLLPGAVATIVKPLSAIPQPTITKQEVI
Myeloid diff CP1 – compounds promoting myeloid differentiation | shares compounds with Myeloid diff 2 | ER-HoxA9 myeloid progenitors, GFP/Mac1 double-positive flow | calls only | hit rate 2% among 2,300 | AID 651706;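 active means share of green or green-and-red cells above 9 and 9% in run 1 or 4 and 3% in run 2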
GFP autofluor – flagged as fluorescent in myeloid differentiation counter-screen; AID 651707; shares compounds with Myeloid diff 2; hit rate 7.4% among 2,300; fluorescence response, % (no concentration beside the values); ER-HoxA9 myeloid progenitors, no estrogen, GFP autofluorescence flow cytometry; vehicle wells 0%, positive control 100%;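 active means over 5% cells positive for green fluorescent reporter, or over 2% positive for both it and APC stain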;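 further: range taken on the double positive population between DMSO and positive control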
The depositor's hits bear a star.

What do the screens show for `CC1(C(=O)Nc2nccs2)CCN1C(=O)C1(c2ccccc2)CC1` (centres undefined)?
Granule exo inh: -2.8; Myeloid diff 2: inactive; CSN deneddyl inh: 0.9; HNF4A DNA FP: 0.1

Results for Cc1ccc(O)c(NC(=O)c2cc3nc4c(c(C(F)(F)F)n3n2)CCc2ccccc2-4)c1 ?
Granule exo inh: -2.4; Myeloid diff 2: inactive; CSN deneddyl inh: 1.8; HNF4A DNA FP: -3.1; Myeloid diff CP1: inactive; GFP autofluor: 0.0

What do the screens show for `O=C(c1cccc(Cl)c1)C1CCCN(S(=O)(=O)c2ccccc2)C1` (centres undefined)?
Granule exo inh: -0.6; Myeloid diff 2: inactive; CSN deneddyl inh: 1.8; HNF4A DNA FP: 1.1

Results for CCCCc1ccc(S(=O)(=O)NC(=O)C2(C)CCN2C(=O)C/C=C/c2ccccc2)cc1 (centres undefined) ?
Granule exo inh: -1.3; Myeloid diff 2: inactive; CSN deneddyl inh: 0.0; HNF4A DNA FP: -1.3

How did Cc1ccc(C(=O)Nc2ccccc2N2CCCC2)s1 do in these assays?
Granule exo inh: -8.8; Myeloid diff 2: inactive; CSN deneddyl inh: -5.4; HNF4A DNA FP: -5.1

How did Cc1cc(C)c(C#N)c(SCC(O)CS(=O)(=O)Cc2ccccc2)n1 (centres undefined) do in these assays?
Granule exo inh: 7.2; Myeloid diff 2: inactive; CSN deneddyl inh: -3.8; HNF4A DNA FP: -2.9; Myeloid diff CP1: inactive; GFP autofluor: 0.3

What do the screens show for `COc1cc(/C=C(\C#N)C(=O)Nc2ccccn2)ccc1O`?
Granule exo inh: -0.6; Myeloid diff 2: inactive; CSN deneddyl inh: 11.6; HNF4A DNA FP: 9.6

What do the screens show for `Cc1c(NC(=O)C(C)Sc2nc3ccccc3c(=O)n2CCO)c(=O)n(-c2ccccc2)n1C` (centres undefined)?
Granule exo inh: -0.1; Myeloid diff 2: inactive; CSN deneddyl inh: -2.6; HNF4A DNA FP: 1.2; Myeloid diff CP1: inactive; GFP autofluor: 0.0

Results for O=C(Nc1ccccc1)/C(=C/c1cccc(Br)c1)NC(=O)c1ccco1 ?
Granule exo inh: -1.9; Myeloid diff 2: active; CSN deneddyl inh: -7.4; HNF4A DNA FP: 0.2; Myeloid diff CP1: inactive; GFP autofluor: 0.4

What do the screens show for `Cc1nn(-c2ccccc2)nc1C(=O)OCC(=O)N1CCC(C)CC1`?
Granule exo inh: 4.3; Myeloid diff 2: inactive; CSN deneddyl inh: -3.4; HNF4A DNA FP: -3.0

How did CCOc1ccccc1-n1c(SCC(=O)N(C(C)C)C(C)C)nnc1-c1cccnc1 do in these assays?
Granule exo inh: -2.0; Myeloid diff 2: inactive; CSN deneddyl inh: 4.1; HNF4A DNA FP: -0.8; Myeloid diff CP1: inactive; GFP autofluor: 0.0

What do the screens show for `COc1ccc(N2C(=O)CSC23C(=O)N(CC(=O)NC2CCCC2)c2ccccc23)cc1` (centres undefined)?
Granule exo inh: -0.5; Myeloid diff 2: inactive; CSN deneddyl inh: -0.1; HNF4A DNA FP: 10.5

How did COc1ccc(C(=O)Nc2nccs2)cc1OC do in these assays?
Granule exo inh: -0.2; Myeloid diff 2: active; CSN deneddyl inh: -0.3; HNF4A DNA FP: -2.9; Myeloid diff CP1: inactive; GFP autofluor: 0.0

Results for O=[N+]([O-])c1cccc(NC(=S)N2CCc3ccccc32)c1 ?
Granule exo inh: -8.3; Myeloid diff 2: inactive; CSN deneddyl inh: 3.8; HNF4A DNA FP: -1.2; Myeloid diff CP1: inactive; GFP autofluor: 0.6

Results for O=C(COc1cccc([N+](=O)[O-])c1)NN1C(=O)c2ccccc2C1=O ?
Granule exo inh: -3.9; Myeloid diff 2: inactive; CSN deneddyl inh: -0.3; HNF4A DNA FP: -2.8

How did COc1ccccc1/C=C1\SC(=S)N(Nc2nc(C)cc(C)n2)C1=O do in these assays?
Granule exo inh: -1.2; Myeloid diff 2: inactive; CSN deneddyl inh: 0.5; HNF4A DNA FP: 1.5

How did O=C(NC1CC1)C1CCN(Cc2cnn(-c3ccccc3)c2-n2cccc2)CC1 do in these assays?
Granule exo inh: -0.5; Myeloid diff 2: active; CSN deneddyl inh: -2.8; HNF4A DNA FP: 2.0; Myeloid diff CP1: inactive; GFP autofluor: 0.9

How did C/C(N)=C(/C#N)C(=O)COC(=O)CC1CCCC1 do in these assays?
Granule exo inh: -1.0; Myeloid diff 2: inactive; CSN deneddyl inh: 5.6; HNF4A DNA FP: 1.6

What do the screens show for `NC(=O)C1CCCN1Cc1ccc2c(c1)OCO2` (centres undefined)?
Granule exo inh: 0.4; Myeloid diff 2: inactive; CSN deneddyl inh: -4.9; HNF4A DNA FP: 4.9

How did O=C(CCCN1C(=O)/C(=C\c2cccs2)SC1=S)Nc1ccc(O)cc1C(=O)O do in these assays?
Granule exo inh: inconclusive; Myeloid diff 2: inactive; CSN deneddyl inh: 4.3; HNF4A DNA FP: 6.2

Screens (PubChem BioAssay)
